Source: ChEMBL document CHEMBL4765317, “Novel bacterial topoisomerase inhibitors derived from isomannide” (Eur J Med Chem, 2020)
Values after ≈ are worked out from the molar mass of the structure shown.

How the values were obtained:
[1] = tested on: Staphylococcus aureus; assay: Antibacterial activity against Staphylococcus aureus ATCC 29213 assessed as reduction in bacterial growth by CLSI based broth microdilution method; type: functional
[2] = tested on: Staphylococcus aureus; assay: Antibacterial activity against cystic fibrosis patient isolate Staphylococcus aureus assessed as reduction in bacterial growth by CLSI based broth microdilution method; type: functional
[3] = tested on: Streptococcus pneumoniae; assay: Antibacterial activity against penicillin-susceptible Streptococcus pneumoniae LSI-4234 assessed as reduction in bacterial growth by CLSI based broth microdilution method; type: functional
[4] = tested on: Enterococcus faecium; assay: Antibacterial activity against Vancomycin-susceptible Enterococcus faecium DRL-4193 assessed as reduction in bacterial growth by CLSI based broth microdilution method; type: functional
[5] = tested on: Enterococcus faecium; assay: Antibacterial activity against Vancomycin-resistant Enterococcus faecium LSI-3340 assessed as reduction in bacterial growth by CLSI based broth microdilution method; type: functional
[6] = tested on: Enterococcus faecalis; assay: Antibacterial activity against Enterococcus faecalis ATCC 29212 assessed as reduction in bacterial growth by CLSI based broth microdilution method; type: functional
[7] = Inhibition of Staphylococcus aureus topoisomerase IV using kDNA as substrate incubated for 30 mins by gel electrophoresis analysis; conditions: read-out: IC50
[8] = tested on: Staphylococcus aureus; assay: Antibacterial activity against Staphylococcus aureus harboring DNA gyrase D83N mutant assessed as reduction in bacterial growth by CLSI based broth microdilution method; type: functional
Procedure, shortened: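 MIC against an isogenic NBTI-resistant daughter strain carrying a D83N substitution in DNA gyrase, originally selected under NBTI pressure from multidrug-resistant MRSA isolate 3527. CLSI broth microdilution was used, with values in µg/mL.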

[9] = target: Voltage-gated inwardly rectifying potassium channel KCNH2 (Homo sapiens, UniProt Q12809); assay: Inhibition of human ERG
[10] = target: T1, Nav1.5 (late current) (Homo sapiens, UniProt Q14524); assay: Inhibition of recombinant human Nav1.5 late expressed in human HEK293 cells late at 3 uM in presence of ATXII by automated Qpatch clamp assay relative to control; type: ADME, cell-based; conditions: HEK293 cells expressing recombinant human Nav1.5
Procedure, shortened: (§1)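 Part of an eight-assay CiPA panel run on a QPatch HT automated patch clamp at 3, 30 and 100 µM, in duplicate. The test compound came from a 30 mM DMSO stock. Data were filtered for seal quality, seal drop and current amplitude, and reported as mean percent inhibition.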

[11] = target: T1, Nav1.5 (late current); assay: Inhibition of recombinant human Nav1.5 late expressed in human HEK293 cells at 30 uM in presence of ATXII by automated Qpatch clamp assay relative to control; type: ADME, cell-based; conditions: HEK293 cells expressing recombinant human Nav1.5; procedure, shortened: as §1
[12] = target: T1, Nav1.5 (late current); assay: Inhibition of recombinant human Nav1.5 late expressed in human HEK293 cells at 100 uM in presence of ATXII by automated Qpatch clamp assay relative to control; type: ADME, cell-based; conditions: HEK293 cells expressing recombinant human Nav1.5; procedure, shortened: as §1
[13] = target: Sodium channel protein type 5 subunit alpha (Homo sapiens, UniProt Q14524); assay: Activation of recombinant human Nav1.5 late expressed in human HEK293 cells assessed as activation of late current at 100 uM by automated Qpatch clamp assay relative to control; type: ADME, cell-based; conditions: hek293, 100 µM
Procedure, shortened: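 Part of an eight-assay CiPA cardiac ion channel panel run in duplicate on a QPatch HT automated patch-clamp system. Compound was prepared as a 30 mM DMSO stock and tested at 3, 30 and 100 µM. Recordings were filtered for seal quality, seal drop and current amplitude, and results are reported as mean percent values.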

[14] = target: Histamine H2 receptor (Homo sapiens) (UniProt P25021); assay: Inhibition of recombinant human full length histamine H2 receptor expressed in CHO-K1 cells using [125I] Aminopotentidine as […] at 100 uM incubated for 120 mins by scintillation counting method relative to control; type: cell-based
Procedure, shortened: (§2)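 Off-target screen against a panel of 44 receptors, enzymes and transporters, run in duplicate at a single 100 µM concentration. Results are given as % inhibition. No concentration-response follow-up was done.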

[15] = target: Sodium-dependent noradrenaline transporter (Homo sapiens) (UniProt P23975); assay: Inhibition of recombinant human full length Norepinephrine transporter expressed in dog MDCK cells at 100 uM in presence of [125I]-RTI-55 incubated for 180 mins by scintillation counting method relative to control; type: cell-based; conditions: CHO-K1; procedure, shortened: as §2
[16] = target: 5-hydroxytryptamine receptor 2B (Homo sapiens) (UniProt P41595); assay: Inhibition of recombinant human full length 5HT2B expressed in CHO-K1 cells at 100 uM incubated for 30 mins by TR-FRET assay relative to control; type: cell-based; procedure, shortened: as §2
[17] = target: Sodium-dependent dopamine transporter (Homo sapiens) (UniProt Q01959); assay: Inhibition of recombinant human full length Dopamine transporter expressed in CHO-S cells at 100 uM in presence of [125I]-RTI-55 incubated for 180 mins by scintillation counting method relative to control; type: cell-based; procedure, shortened: as §2
[18] = Cytotoxicity against human HepaRG assessed as reduction in cell viability at 100 uM incubated for 24 hrs by Cell-Titer Glo assay; type: cell-based; conditions: HepaRG cells, read-out: INH
Procedure, shortened: (§3)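 ATP-based viability read-out in HepaRG cells over a five-point concentration series (0.01, 0.1, 1, 10, 100 µM). Results are given as % cytotoxicity at each concentration.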

[19] = Cytotoxicity against human HepaRG assessed as reduction in cell viability at 0.1 uM incubated for 24 hrs by Cell-Titer Glo assay; type: cell-based; conditions: HepaRG cells, read-out: INH; procedure, shortened: as §3
[20] = Permeability across basolateral to apical side in human Caco2 cells at 10 uM by LC-MS/MS analysis; type: ADME, cell-based; conditions: Caco-2, read-out: permeability
[21] = Metabolic stability in mouse liver microsomes assessed as half life at 10 uM incubated for 5 mins followed by NADPH addition and measured upto 60 mins by LC-MS analysis; type: ADME, Microsome; conditions: time 65 min
[22] = Metabolic stability in human liver microsomes assessed as half life at 10 uM incubated for 5 mins followed by NADPH addition and measured upto 60 mins by LC-MS analysis; type: ADME, Microsome; conditions: time 65 min
[23] = target: CYP2C9 (Homo sapiens, UniProt P11712); assay: Inhibition of human liver microsome CYP2C9 at 10 uM in presence of NADPH incubated for 10 to 30 mins by LC-MS-MS analysis; type: ADME; conditions: human liver microsomes, time 10-30 min
[24] = target: CYP2C19 (Homo sapiens, UniProt P33261); assay: Inhibition of human liver microsome CYP2C19 at 10 uM in presence of NADPH incubated for 10 to 30 mins by LC-MS-MS analysis; type: ADME; conditions: human liver microsomes, time 10-30 min
[25] = target: Cytochrome P450 3A4 (Homo sapiens, UniProt P08684); assay: Inhibition of human liver microsome CYP3A4 in presence of NADPH incubated for 10 to 30 mins by LC-MS-MS analysis; type: ADME, microsomes
[26] = target: T2, CYP3A4 (Homo sapiens, UniProt P08684); assay: Residual activity of human liver microsome CYP3A4 at 1 uM in presence of NADPH incubated for 10 to 30 mins by LC-MS-MS analysis; conditions: human liver microsomes
[27] = Inhibition of Staphylococcus aureus DNA gyrase using relaxed pBR322 DNA as substrate incubated for 30 mins by agarose gel electrophoresis method
[28] = target: T2, CYP3A4; assay: Inhibition of human liver microsome CYP3A4 at 10 uM in presence of NADPH incubated for 10 to 30 mins by LC-MS-MS analysis; values are per cent of control; conditions: human liver microsomes

T1 sequence (Q14524 whole entry): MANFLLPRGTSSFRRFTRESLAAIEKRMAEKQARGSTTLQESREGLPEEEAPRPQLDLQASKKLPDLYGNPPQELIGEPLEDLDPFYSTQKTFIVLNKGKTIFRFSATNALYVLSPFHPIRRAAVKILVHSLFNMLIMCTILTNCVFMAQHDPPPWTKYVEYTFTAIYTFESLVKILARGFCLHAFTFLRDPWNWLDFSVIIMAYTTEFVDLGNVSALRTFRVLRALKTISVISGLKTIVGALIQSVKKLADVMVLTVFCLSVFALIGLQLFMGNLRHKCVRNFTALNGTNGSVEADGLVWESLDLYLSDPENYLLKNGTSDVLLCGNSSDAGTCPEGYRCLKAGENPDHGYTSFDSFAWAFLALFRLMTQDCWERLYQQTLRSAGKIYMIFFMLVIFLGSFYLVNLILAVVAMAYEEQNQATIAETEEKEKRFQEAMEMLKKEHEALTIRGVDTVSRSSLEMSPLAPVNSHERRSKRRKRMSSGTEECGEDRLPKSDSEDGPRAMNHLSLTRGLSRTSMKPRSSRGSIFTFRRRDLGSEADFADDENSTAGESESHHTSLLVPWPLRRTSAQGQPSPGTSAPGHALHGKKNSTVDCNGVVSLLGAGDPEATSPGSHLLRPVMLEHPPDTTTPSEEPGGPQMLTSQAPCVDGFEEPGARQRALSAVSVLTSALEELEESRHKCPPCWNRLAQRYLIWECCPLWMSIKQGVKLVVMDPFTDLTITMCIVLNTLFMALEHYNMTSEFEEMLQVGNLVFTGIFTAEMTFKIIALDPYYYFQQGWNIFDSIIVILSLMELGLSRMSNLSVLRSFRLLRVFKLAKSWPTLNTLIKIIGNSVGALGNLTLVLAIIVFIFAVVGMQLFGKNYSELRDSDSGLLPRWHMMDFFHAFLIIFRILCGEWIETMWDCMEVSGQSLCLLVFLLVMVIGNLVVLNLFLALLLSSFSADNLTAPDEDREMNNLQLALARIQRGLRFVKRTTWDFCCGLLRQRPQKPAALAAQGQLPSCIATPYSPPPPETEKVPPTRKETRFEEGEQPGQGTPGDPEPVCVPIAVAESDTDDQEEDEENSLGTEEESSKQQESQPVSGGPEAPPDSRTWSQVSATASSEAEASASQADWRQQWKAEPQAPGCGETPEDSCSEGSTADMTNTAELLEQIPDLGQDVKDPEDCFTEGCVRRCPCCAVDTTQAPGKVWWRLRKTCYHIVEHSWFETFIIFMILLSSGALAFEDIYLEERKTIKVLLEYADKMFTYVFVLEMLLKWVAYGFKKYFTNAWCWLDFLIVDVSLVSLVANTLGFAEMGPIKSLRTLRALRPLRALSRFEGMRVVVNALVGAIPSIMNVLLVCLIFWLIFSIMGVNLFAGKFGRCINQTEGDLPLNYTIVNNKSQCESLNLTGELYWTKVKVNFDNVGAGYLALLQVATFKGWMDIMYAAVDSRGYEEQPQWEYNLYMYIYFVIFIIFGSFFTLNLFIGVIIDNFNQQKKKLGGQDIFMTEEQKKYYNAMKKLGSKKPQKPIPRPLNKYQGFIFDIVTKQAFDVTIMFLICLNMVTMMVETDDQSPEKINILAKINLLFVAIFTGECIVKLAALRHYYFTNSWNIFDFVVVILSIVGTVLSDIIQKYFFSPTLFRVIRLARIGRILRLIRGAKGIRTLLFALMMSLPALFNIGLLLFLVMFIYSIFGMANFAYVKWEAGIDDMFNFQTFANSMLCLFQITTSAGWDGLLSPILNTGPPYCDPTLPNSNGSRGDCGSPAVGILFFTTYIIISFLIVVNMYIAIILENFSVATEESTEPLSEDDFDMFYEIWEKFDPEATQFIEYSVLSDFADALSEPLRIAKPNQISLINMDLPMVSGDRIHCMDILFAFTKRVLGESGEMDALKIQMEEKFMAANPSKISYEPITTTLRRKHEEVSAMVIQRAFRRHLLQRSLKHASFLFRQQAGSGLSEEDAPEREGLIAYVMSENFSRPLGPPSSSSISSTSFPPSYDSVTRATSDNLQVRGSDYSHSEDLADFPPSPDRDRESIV
T2 sequence (P08684 whole entry): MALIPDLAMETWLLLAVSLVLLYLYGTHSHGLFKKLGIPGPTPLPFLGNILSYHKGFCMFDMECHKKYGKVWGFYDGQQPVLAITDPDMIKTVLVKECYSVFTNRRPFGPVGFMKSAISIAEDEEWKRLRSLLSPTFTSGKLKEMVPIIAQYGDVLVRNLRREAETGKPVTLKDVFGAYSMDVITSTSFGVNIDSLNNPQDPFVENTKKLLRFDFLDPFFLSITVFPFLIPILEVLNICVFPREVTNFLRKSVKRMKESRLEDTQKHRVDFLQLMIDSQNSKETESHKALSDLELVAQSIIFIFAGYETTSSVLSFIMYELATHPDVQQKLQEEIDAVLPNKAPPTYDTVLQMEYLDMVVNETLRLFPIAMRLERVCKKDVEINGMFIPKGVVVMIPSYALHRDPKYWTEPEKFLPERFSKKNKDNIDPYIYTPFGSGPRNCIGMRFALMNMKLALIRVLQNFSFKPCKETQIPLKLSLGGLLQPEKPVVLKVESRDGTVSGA
Chain of CYP2C9 (P11712 whole entry): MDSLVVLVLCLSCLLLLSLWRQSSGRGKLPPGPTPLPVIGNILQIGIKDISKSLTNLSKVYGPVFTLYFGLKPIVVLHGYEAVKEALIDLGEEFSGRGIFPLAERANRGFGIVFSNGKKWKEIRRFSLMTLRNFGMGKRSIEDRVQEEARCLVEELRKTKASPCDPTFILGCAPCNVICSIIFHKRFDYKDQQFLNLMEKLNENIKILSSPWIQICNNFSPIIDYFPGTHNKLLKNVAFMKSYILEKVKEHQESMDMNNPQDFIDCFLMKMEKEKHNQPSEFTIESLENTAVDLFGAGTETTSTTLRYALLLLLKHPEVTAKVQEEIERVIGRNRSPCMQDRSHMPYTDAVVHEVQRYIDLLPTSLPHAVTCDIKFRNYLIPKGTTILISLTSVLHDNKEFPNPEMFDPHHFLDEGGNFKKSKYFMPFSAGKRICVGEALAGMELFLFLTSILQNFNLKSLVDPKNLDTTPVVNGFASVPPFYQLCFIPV
Chain of Sodium-dependent noradrenaline transporter (Homo sapiens) (P23975 whole entry): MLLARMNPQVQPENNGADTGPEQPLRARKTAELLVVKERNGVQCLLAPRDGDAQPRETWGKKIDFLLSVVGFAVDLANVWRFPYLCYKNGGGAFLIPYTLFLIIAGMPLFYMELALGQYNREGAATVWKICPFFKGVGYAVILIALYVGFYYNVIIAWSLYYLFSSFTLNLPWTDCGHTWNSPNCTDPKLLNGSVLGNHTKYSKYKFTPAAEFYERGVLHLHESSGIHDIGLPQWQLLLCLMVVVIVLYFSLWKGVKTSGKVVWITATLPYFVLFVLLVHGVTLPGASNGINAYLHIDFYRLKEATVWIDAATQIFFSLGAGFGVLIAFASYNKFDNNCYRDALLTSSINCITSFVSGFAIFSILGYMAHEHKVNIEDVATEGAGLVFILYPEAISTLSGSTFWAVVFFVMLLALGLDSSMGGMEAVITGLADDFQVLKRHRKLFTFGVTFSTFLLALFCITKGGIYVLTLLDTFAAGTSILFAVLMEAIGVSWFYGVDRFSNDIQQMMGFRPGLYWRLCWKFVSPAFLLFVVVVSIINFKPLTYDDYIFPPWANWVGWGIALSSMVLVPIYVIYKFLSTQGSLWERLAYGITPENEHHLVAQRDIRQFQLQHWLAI
Chain of Sodium-dependent dopamine transporter (Homo sapiens) (Q01959 whole entry): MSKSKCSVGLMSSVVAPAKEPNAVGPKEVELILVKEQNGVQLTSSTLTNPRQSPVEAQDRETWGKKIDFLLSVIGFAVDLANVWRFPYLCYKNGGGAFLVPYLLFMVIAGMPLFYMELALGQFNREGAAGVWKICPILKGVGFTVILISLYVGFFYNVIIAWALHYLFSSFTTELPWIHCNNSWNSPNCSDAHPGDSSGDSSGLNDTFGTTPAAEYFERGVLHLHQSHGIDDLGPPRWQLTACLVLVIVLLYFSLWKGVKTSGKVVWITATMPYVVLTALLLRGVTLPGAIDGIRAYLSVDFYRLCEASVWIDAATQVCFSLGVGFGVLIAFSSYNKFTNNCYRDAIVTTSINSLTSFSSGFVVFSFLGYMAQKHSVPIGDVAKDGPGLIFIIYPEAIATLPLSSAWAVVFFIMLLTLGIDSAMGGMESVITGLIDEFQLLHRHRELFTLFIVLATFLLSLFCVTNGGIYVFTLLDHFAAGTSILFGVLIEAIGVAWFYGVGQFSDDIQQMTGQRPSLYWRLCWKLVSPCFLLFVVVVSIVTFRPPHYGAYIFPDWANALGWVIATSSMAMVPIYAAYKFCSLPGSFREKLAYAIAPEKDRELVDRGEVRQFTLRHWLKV
Chain of Histamine H2 receptor (Homo sapiens) (P25021 whole entry): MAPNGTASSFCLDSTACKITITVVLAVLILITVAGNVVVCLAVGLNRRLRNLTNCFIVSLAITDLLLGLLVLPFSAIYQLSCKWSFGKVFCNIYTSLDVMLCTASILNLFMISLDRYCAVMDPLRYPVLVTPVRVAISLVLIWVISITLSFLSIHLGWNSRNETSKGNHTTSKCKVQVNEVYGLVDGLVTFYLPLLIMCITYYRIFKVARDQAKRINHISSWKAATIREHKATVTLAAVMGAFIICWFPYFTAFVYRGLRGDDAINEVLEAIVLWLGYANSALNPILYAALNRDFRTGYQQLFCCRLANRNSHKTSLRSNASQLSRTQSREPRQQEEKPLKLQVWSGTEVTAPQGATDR
Chain of Cytochrome P450 3A4 (P08684 whole entry): as the sequence (P08684 whole entry) above

`COc1ccc2ncc(F)c(CC[C@@]3(O)CO[C@@H]4[C@@H](NCc5cc6c(cn5)OCCO6)CO[C@@H]43)c2n1` showed an MIC [1] of 1 µg/mL (≈ 2.01 µM), an MIC [2] of 2 µg/mL (≈ 4.01 µM) and an MIC [3] of at most 0.12 µg/mL. The MIC [4] was 2 µg/mL (≈ 4.01 µM), the MIC [5] was 0.25 µg/mL (≈ 0.501 µM) and the MIC [6] was 2 µg/mL (≈ 4.01 µM). For the same compound, the IC50 [7] was 7.4 µM, the MIC [8] was 2 µg/mL (≈ 4.01 µM) and the IC50 [9] was 66 µM. For the same compound, the inhibition at 3 µM [10] was 4.3%, the inhibition at 30 µM [11] was 19.1% and the inhibition at 100 µM [12] was 50.9%. The Activity [13] was 17%, the inhibition [14] was 51% and the inhibition [15] was 68%. The inhibition [16] was 95%, the inhibition [17] was 96% and the cytotoxicity at 24 h, 100 µM [18] was 14%. The cytotoxicity at 24 h, 0.1 µM [19] was 4%, the Papp B→A at 10 µM [20] was 85.3 ×10⁻⁶ cm/s and the half-life at 10 µM [21] was 3 min. It also gave a half-life at 10 µM [22] of 6 min, an inhibition at 10 µM [23] of under 50% and an inhibition at 10 µM [24] of under 50%. For the same compound, the IC50 [25] was over 10 µM, the residual activity at 1 µM [26] was 60.4% and the IC50 [27] was 0.53 µM. The residual activity at 10 µM [28] was 49.5%.
